A selection: hits, their analogues and other compounds. The true share with any hit is near 9.3%.
E coli WT exp – growth inhibitors of E. coli BW25113 wild type | OD600 absorbance | AID 710 | 98,000 tested, 0.15% active | growth inhibition, % at 100 µM;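 active = growth inhibition above about 50% at one test dose, limit read from the data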;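 note: growth measured after 20 h incubation at 37 °C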
hDAT+cocaine – changed human dopamine transporter uptake under cocaine IC80 | LLC-PK1 hDAT cells, [14C]-dopamine uptake with cocaine IC80; actives deviate in either direction | 110,000 tested, 1.3% active | B-score at 10 µM;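 active = Z score or B-score, a plate-position-corrected score, falls beyond the plate's 99.7% confidence bounds, in either direction; inactive = both scores lie inside the 99.7% bounds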;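 note: scored against the spread of the other compound wells on the same plate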
PostGolgi yeast – growth inhibition of a yeast mutant, post-Golgi transport screen; post-Golgi transport phenotypic cell assay; inhibition, % at 10 µM; 98,000 tested, 0.9% active; AID 739;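 note: yeast cells grown in 1536-well plates; yeast grown about 18 h at 30C before absorbance read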
Ecoli tolC – E. coli tolC mutant growth inhibition | E. coli BW25113 tolC mutant growth, OD615 | growth inhibition, % at 10 µM (by protocol) | 65,000 tested, 2.2% active | AID 573;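 active = growth inhibition at or above a cutoff equal to the mean over every tested compound plus 3 SD, cut at about 60% in these data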;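 note: growth measured after 20 h incubation at 37 °C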
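System: E. coli ΔtolC::kan strain BW25113; Buffer or medium: LB broth supplemented with 50 µg/mL kanamycin; Compound: 10 µM final, single dose; Incubation: bacterial growth with compound for 20 h at 37 °C; Signal: A615 absorbance measurement; Evaluation: growth inhibition in percent.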
PostGolgi ctrl – growth of the yeast control strain, post-Golgi counter-screen. inhibition, % at 10 µM. 98,000 tested, 5% active. AID 738. efflux-deficient yeast background strain, growth absorbance A615, 16 h
D1 allo mod – allosteric modulators of human D1 dopamine receptor; P21728; HEK293 D1, CRE-luciferase, dopamine EC30 potentiation; actives deviate in either direction; B-score at 10 µM; 58,000 tested, 5.9% active;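 active = luminescence count or its row- and column-corrected plate score outside the 99.7% band of the plate's sample wells, on either side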
Target sequence (P21728 whole entry, looked up): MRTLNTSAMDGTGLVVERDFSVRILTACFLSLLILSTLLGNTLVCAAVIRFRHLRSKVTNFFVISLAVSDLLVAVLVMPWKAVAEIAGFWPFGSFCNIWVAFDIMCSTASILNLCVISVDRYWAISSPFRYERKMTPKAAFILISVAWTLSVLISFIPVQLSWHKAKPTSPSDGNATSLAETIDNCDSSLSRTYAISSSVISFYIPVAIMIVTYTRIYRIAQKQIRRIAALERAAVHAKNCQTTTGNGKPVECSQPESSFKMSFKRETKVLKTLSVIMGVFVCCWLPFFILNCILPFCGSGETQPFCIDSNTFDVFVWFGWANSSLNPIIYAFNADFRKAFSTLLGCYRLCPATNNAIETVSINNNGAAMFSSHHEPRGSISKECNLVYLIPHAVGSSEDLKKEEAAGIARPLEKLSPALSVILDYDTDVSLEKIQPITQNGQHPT
Starred values were filed as active, the others as inactive; / = not tested or not shown. Cut-off read from the data, not from the text of the source, unless noted: active = inhibition above about 30%; inactive = the rest.

SMILES | E coli WT exp | hDAT+cocaine | PostGolgi yeast | Ecoli tolC | PostGolgi ctrl | D1 allo mod
COc1ccc(CCNC2CC(=O)N(CCc3ccccc3)C2=O)cc1OC (stereo not drawn) | / | -0.12 | / | -6 | / | 0.057
Cn1c(NCCO)nc2c(c1=O)C1(CCCCC1)Cc1ccccc1-2 | -10 | 1.7 | 1 | 37 | 50* | -0.33
COCCn1c(COc2cccc(OC)c2)nnc1SCC(=O)N1CCOCC1 | 8 | 1 | 13 | -25 | -10 | -0.49
CCOC(=O)c1c(C)n(C)c2ccc(OCC(O)Cn3c(C)nc4ccccc43)cc12 (stereo not drawn) | 0 | 2* | -12 | 45 | -1 | -0.29
Cc1nn2c(N3CCN(C(=O)c4ccco4)CC3)cc(C(C)(C)C)nc2c1-c1ccccc1 | 1 | 0.37 | 10 | 11 | 91* | -0.83
Cc1cc(C)nc(-n2nc(C)cc2NC(=O)c2cccc(S(=O)(=O)N3CCCCC3)c2)n1 | 3 | 2 | -4 | / | 21 | /
COc1ccc(CCNC(=O)C(=O)NCc2ccccc2)cc1OC | -10 | -0.021 | 17 | / | 1 | /
Cc1cc(C)cc(OCc2nnc(SCC(=O)N3CCN(c4ccccc4)CC3)o2)c1 | -6 | -0.97 | -4 | 4 | 16 | 0.12
Clc1ccc(C2=Nn3c(nnc3-c3cc(-c4ccccc4)n[nH]3)SC2)cc1 | 2 | 2.5 | 5 | / | 10 | /
NC(=O)c1cc(N)ccc1N1CCCC1 | 7 | 0.44 | 1 | -10 | 32* | -1.5
CN1CCN(C(c2ccccc2)c2nnnn2Cc2ccccc2)CC1 (stereo not drawn) | / | -0.045 | / | / | / | /
Cc1ccc(S(=O)(=O)Cc2ccc(C(=O)N3CCc4ccccc4C3)o2)cc1 | -11 | 1.1 | 0 | / | 26 | /
Cc1ccc(N(CC(O)Cn2c3ccccc3c3ccccc32)S(C)(=O)=O)cc1 (stereo not drawn) | -17 | -0.26 | 18 | / | 51* | /
O=C1CC(c2ccco2)CC2=C1C1c3ccccc3C(=O)N1c1ccccc1N2 (stereo not drawn) | -1 | -0.55 | 3 | 89* | 22 | -0.12
Cc1sc2nc(CN(C(=O)c3cccs3)C3CCCC3)[nH]c(=O)c2c1C | -1 | 1 | 0 | 42 | 34* | 0.095
O=C(COc1ccc(Cl)cc1Cl)Nc1ccccn1 | -1 | 0.0032 | 14 | 16 | 11 | -4.5*
O=C(CSc1nc2ccccc2o1)Nc1ccccc1N1CCCCCC1 | -5 | 0.052 | 3 | 73* | 21 | -0.73
Cc1ccccc1C(=O)c1cccn1CC(=O)NCc1ccco1 | -2 | 0.019 | 3 | 2 | 11 | -0.13
COc1ccc(OC)c(CCNC(=O)CS(=O)(=O)Cc2nc(-c3ccccc3C)oc2C)c1 | -4 | / | 6 | 45 | 37* | 1.3
CC(=O)O[C@H]1CC[C@]2(C)[C@H]3CC=C4[C@@H]5[C@@H](C)[C@H](C)CC[C@]5(C(=O)O)CC[C@@]4(C)[C@]3(C)CC[C@H]2C1(C)C | / | -0.89 | / | / | / | /
COc1cccc(C(c2sc3nc(C)nn3c2O)N2CCc3ccccc3C2)c1 (stereo not drawn) | 3 | 0.16 | -23 | 14 | 10 | 1.2
CCC(NC(=O)Nc1nnc(C(F)(F)F)s1)(C(F)(F)F)C(F)(F)F | 58* | -3.3* | -4 | 4 | 17 | -0.45
Cc1ccc2nc(N3CCN(C(=O)c4cccs4)CC3)c(C#N)cc2c1 | -4 | -0.033 | 2 | 19 | 13 | 0.8
O=C(CCCOc1ccc(Cl)cc1Cl)N1CCCc2ccccc21 | 0 | 0.072 | -7 | / | 48* | /
COc1ccc(CNc2nc3c(c(=O)n(Cc4ccc(F)cc4)c(=O)n3C)n2C)cc1 | 10 | -0.018 | -5 | 71* | 20 | -1.2
SMILES | E coli WT exp | hDAT+cocaine | PostGolgi yeast | Ecoli tolC | PostGolgi ctrl | D1 allo mod
CC1CCN(Cc2csc(N)n2)CC1 | 0 | -0.55 | 3 | / | 4 | /
Cc1nnc(NC(=O)Cc2ccc(OCc3c(C)noc3C)cc2)s1 | -1 | 0.51 | -7 | -19 | 24 | -3.1*
O=C(Nc1ccccc1N1CCCCC1)c1cccs1 | -6 | -0.015 | 2 | 100* | 51* | 0.36
N#Cc1c(/N=C/c2cccs2)sc2c1CCCCC2 | 4 | -0.013 | -8 | 23 | 4 | -3.6*
O=C(NCc1ccccc1)c1onc(CSc2ccccc2)c1C(=O)NCC1CC1 | / | 0.6 | / | / | / | /
Cc1nc(-c2ccccc2)sc1C(=O)CSc1ccc(F)cc1 | -3 | -0.17 | -1 | / | 13 | /
CCCn1c(SCC(=O)N2CCCc3ccccc32)nnc1-c1ccco1 | -3 | 0.89 | -7 | 11 | 36* | 0.28
N#Cc1ccccc1Cn1cc(C#N)c2ccccc21 | / | -0.97 | / | / | / | /
CC1CCN(c2nc3c(c(=O)[nH]c(=O)n3C)n2CCSc2ncccn2)CC1 | / | / | / | -1 | / | 0.44
Cc1ccccc1N1CCN(C(=O)c2ccccc2NC(=O)C2CC=CCC2C(=O)O)CC1 (stereo not drawn) | -2 | 2.1* | -2 | / | -3 | /
N#Cc1c(-c2ccccc2)nc(SCc2nc(N)nc(N3CCCCC3)n2)[nH]c1=O | -2 | 2 | -3 | 44 | -3 | -3.2*
O=S(=O)(c1ccc(Br)s1)N1CCC(Cc2ccccc2)CC1 | -21 | 0.79 | -12 | / | 0 | /
O=C1C=C(c2cccc(O)c2)CCC1 | / | 0.013 | / | / | / | /
CC1=C(C(=O)OCC(Br)(Br)Br)C(c2ccc(Br)cc2)NC(=O)N1CCCC(=O)O (stereo not drawn) | / | 0.84 | / | / | / | /
NC(=O)c1ccsc1NC(=O)CSc1nc2ccccc2c(=O)n1CCCO | -1 | 0.18 | -5 | 3 | -3 | 2
COc1ccc(N2CCN(C(=O)CCNS(=O)(=O)c3ccc(Br)s3)CC2)cc1 | 1 | -0.049 | 84* | 36 | 3 | -0.16
CCN(Cc1cc2cc(OC)ccc2[nH]c1=O)C(=O)Cc1ccc(OC)cc1 | -5 | -3.2* | 2 | -2 | -4 | 1
Cc1cc(C)nc(-n2nc(C)cc2Nc2ccccc2)n1 | 2 | -0.37 | 5 | 76* | 14 | 0.27
O=S(=O)(c1ccc(S(=O)(=O)N2CCN(Cc3ccccc3)CC2)cc1)N1CCOCC1 | 2 | -0.32 | -2 | -14 | -4 | 0.71
Cc1cc(N2CCCCC2)n2ncc(-c3ccccc3)c2n1 | -5 | -0.11 | 18 | 75* | 4 | -3.1
CCn1cc(C2=NOC(C(=O)Nc3cc(C)nn3-c3ccccc3)C2)c(C)n1 (stereo not drawn) | 7 | 1.1 | -12 | -15 | 4 | -0.44
O=C(O)CCc1nnc2n(Cc3ccc(F)cc3)c(=O)c3ccccc3n12 | -13 | 0.24 | 44* | -22 | -4 | /
COc1ccc(CC(=O)Nc2cccc(-c3nnc(-c4ccc(C)cc4)o3)c2)cc1OC | -3 | 1.7 | -8 | 21 | -5 | -0.17
COC(=O)c1c(NS(C)(=O)=O)sc2c1CCCC2 | 6 | 1.4 | -6 | 0 | 16 | /
CCOC(=O)C1CCN(C(=O)CCc2c(C)nc3cc(-c4ccccc4)nn3c2C)CC1 | -1 | 0.36 | -11 | / | 22 | /
O=c1c2cnn(-c3ccccc3)c2ncn1Cc1ccco1 | 0 | -0.53 | 1 | / | 0 | /

Source: PubChem BioAssay (several laboratories)
